pIC50: −log10 of the molar value. Square brackets hold non-standard residues; d marks the D form. Peptide text beside a SMILES is read from it. * marks the point of attachment. Bpa = N[C@@H](Cc1ccc(C(=O)c2ccccc2)cc1)C(=O)O; Palmitoyl = CCCCCCCCCCCCCCCC(=O)*; Nle = CCCC[C@H](N)C(=O)O
test system: SK-MEL-2; experiment: Growth inhibition of SK-Mel2 melanoma cells after 48 hrs by MTT assay; assay type: functional, cell-based, Homo sapiens; details: Homo sapiens, SK-MEL-2, 48 h
In short: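 Cells seeded at 200-400 per well in DMEM with 10% FBS and left to attach for 24 h. The next day, inhibitor in medium at 2× was added in an equal volume, and cells were incubated 48 h in a CO2 incubator. Reference plates were read at time of addition for T0 density. MTT staining was read as absorbance at 544 nm and compared with untreated control cells.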

Molecule | pIC50
CCCCCCCCCCCCCCCC(=O)N[C@@H](CC(C)C)C(=O)N[C@H](C(=O)N[C@@H](Cc1ccc(O)cc1)C(=O)N[C@@H](C)C(=O)N[C@@H](Cc1ccc(C(=O)c2ccccc2)cc1)C(=O)N[C@@H](Cc1cnc[nH]1)C(=O)N[C@H](C(=O)N[C@@H](CO)C(=O)N[C@@H](Cc1ccccc1)C(=O)N[C@@H](CCCCN)C(=O)N[C@@H](C)C(=O)N[C@@H](CC(C)C)C(=O)O)[C@@H](C)O)[C@@H](C)O (Palmitoyl-LTYA[Bpa]HTSFKAL-OH) | 7.00
CCCCCCCCCCCCCCCC(=O)NCCCC[C@H](NC(=O)[C@H](CCCNC(=N)N)NC(=O)[C@H](CC(C)C)NC(=O)[C@H](CCSC)NC(=O)[C@@H](NC(=O)[C@H](CCC(=O)O)NC(=O)[C@H](CC(N)=O)NC(=O)[C@@H](NC(=O)[C@H](CCCCN)NC(=O)[C@H](CO)NC(=O)[C@H](C)NC(=O)[C@H](C)NC(=O)[C@H](CCCCN)NC(=O)[C@H](CCC(=O)O)NC(=O)[C@H](CO)NC(=O)[C@H](CC(C)C)NC(=O)[C@H](CC(C)C)NC(=O)CNC(=O)[C@@H]1CCCN1C(=O)[C@H](Cc1c[nH]cn1)NC(=O)[C@H](CC(N)=O)NC(=O)[C@H](CO)NC(=O)[C@H](CCCCN)NC(=O)[C@@H](NC(=O)[C@H](CO)NC(=O)[C@H](Cc1ccccc1)NC(=O)[C@H](CC(C)C)NC(=O)[C@@H](NC(=O)[C@H](CCSC)NC(=O)[C@@H](NC(=O)CNC(=O)[C@H](CCCNC(=N)N)NC(C)=O)C(C)C)[C@@H](C)O)[C@@H](C)CC)[C@@H](C)CC)[C@@H](C)O)C(=O)O (Ac-RGVMTLFSIKSNHPGLLSEKAASKINETMLRK(Palmitoyl)-OH) | 6.05
CCCCCCCCCCCCCCCC(=O)N[C@@H](CC(C)C)C(=O)N[C@H](C(=O)N[C@@H](Cc1ccc(O)cc1)C(=O)N[C@@H](C)C(=O)N[C@@H](Cc1c[nH]c2ccccc12)C(=O)N[C@@H](Cc1cnc[nH]1)C(=O)N[C@H](C(=O)N[C@@H](CO)C(=O)N[C@@H](Cc1ccccc1)C(=O)N[C@@H](CCCCN)C(=O)N[C@@H](C)C(=O)O)[C@@H](C)O)[C@@H](C)O (Palmitoyl-LTYAWHTSFKA-OH) | 7.05
H-WFVVLTYAWHTSFKAL-OH | < 5.30
CCCCCCCCCCCCCCCC(=O)NCCCC[C@H](NC(=O)[C@H](CCCNC(=N)N)NC(=O)[C@H](CC(C)C)NC(=O)[C@H](CCSC)NC(=O)[C@@H](NC(=O)[C@H](CCC(=O)O)NC(=O)[C@H](CC(N)=O)NC(=O)[C@@H](NC(=O)[C@H](CCCCN)NC(=O)[C@H](CO)NC(=O)[C@H](C)NC(=O)[C@H](C)NC(=O)[C@H](CCCCN)NC(=O)[C@H](CCC(=O)O)NC(=O)[C@H](CO)NC(=O)[C@H](CC(C)C)NC(=O)[C@H](CC(C)C)NC(C)=O)[C@@H](C)CC)[C@@H](C)O)C(=O)O (stereo in doubt; form 2) | 5.88
CCCCCCCCCCCCCCCC(=O)N[C@@H](CCCNC(=N)N)C(=O)NCC(=O)N[C@H](C(=O)N[C@@H](CCSC)C(=O)N[C@H](C(=O)N[C@@H](CC(C)C)C(=O)N[C@@H](Cc1ccccc1)C(=O)N[C@@H](CO)C(=O)N[C@H](C(=O)N[C@@H](CCCCN)C(=O)N[C@@H](CO)C(=O)N[C@@H](CC(N)=O)C(=O)N[C@@H](Cc1c[nH]cn1)C(=O)O)[C@@H](C)CC)[C@@H](C)O)C(C)C (Palmitoyl-RGVMTLFSIKSNH-OH) | 6.02
CCCC[C@H](NC(=O)[C@H](CCCNC(=N)N)NC(=O)[C@H](CCCNC(=N)N)NC(=O)[C@H](CC(N)=O)NC(=O)[C@@H]1CCCN1C(=O)[C@H](Cc1ccccc1)NC(=O)[C@H](Cc1c[nH]c2ccccc12)NC(=O)[C@@H](NC(=O)[C@H](CCCCN)NC(=O)[C@@H](NC(=O)[C@H](CCC(N)=O)NC(=O)[C@H](CCCNC(=N)N)NC(=O)[C@H](CC(C)C)NC(=O)[C@H](C)NC(=O)[C@H](CCCCN)NC(=O)[C@H](Cc1ccccc1)NC(=O)[C@H](CO)NC(=O)[C@@H](NC(=O)[C@H](Cc1cnc[nH]1)NC(=O)[C@H](Cc1c[nH]c2ccccc12)NC(=O)[C@H](C)NC(=O)[C@H](Cc1ccc(O)cc1)NC(=O)[C@@H](NC(=O)[C@H](CC(C)C)NC(C)=O)[C@@H](C)O)[C@@H](C)O)[C@@H](C)CC)[C@@H](C)CC)C(=O)N[C@@H](CCCCN)C(=O)N[C@@H](Cc1c[nH]c2ccccc12)C(=O)N[C@@H](CCCCN)C(=O)N[C@@H](CCCCN)C(=O)O (Ac-LTYAWHTSFKALRQIKIWFPNRR[Nle]KWKK-OH) | < 4.82
CCCCCCCCCCCCCCCC(=O)N[C@H](C(=O)N[C@@H](Cc1ccc(O)cc1)C(=O)N[C@@H](C)C(=O)N[C@@H](Cc1c[nH]c2ccccc12)C(=O)N[C@@H](Cc1cnc[nH]1)C(=O)N[C@H](C(=O)N[C@@H](CO)C(=O)N[C@@H](Cc1ccccc1)C(=O)N[C@@H](CCCCN)C(=O)N[C@@H](C)C(=O)N[C@@H](CC(C)C)C(=O)O)[C@@H](C)O)[C@@H](C)O (Palmitoyl-TYAWHTSFKAL-OH) | 6.15
CCCCCCCCCCCCCCCC(=O)NCCCC[C@H](NC(=O)[C@H](Cc1ccc(O)cc1)NC(=O)[C@H](CO)NC(=O)[C@@H](NC(=O)[C@H](CCCCN)NC(=O)CNC(=O)[C@H](CO)NC(=O)[C@H](CC(C)C)NC(=O)[C@@H]1CCCN1C(=O)[C@H](CCC(N)=O)NC(=O)[C@H](Cc1ccc(O)cc1)NC(=O)[C@@H](NC(=O)[C@@H](NC(=O)CNC(=O)[C@H](CC(C)C)NC(=O)[C@H](C)NC(=O)[C@H](CCCCN)NC(=O)[C@H](Cc1ccccc1)NC(=O)[C@H](CO)NC(=O)[C@@H](NC(=O)[C@H](Cc1cnc[nH]1)NC(=O)[C@H](Cc1c[nH]c2ccccc12)NC(=O)[C@H](C)NC(=O)[C@H](Cc1ccc(O)cc1)NC(=O)[C@@H](NC(=O)[C@H](CC(C)C)NC(=O)CCCCCCCCCCCCCCC)[C@@H](C)O)[C@@H](C)O)[C@@H](C)O)[C@@H](C)O)[C@@H](C)O)C(=O)O (Palmitoyl-LTYAWHTSFKALGTTYQPLSGKTSYK(Palmitoyl)-OH) | 7.30
CCCCCCCCCCCCCCCC(=O)NCCCC[C@H](NC(=O)[C@H](Cc1ccc(O)cc1)NC(=O)[C@H](CO)NC(=O)[C@@H](NC(=O)[C@H](CCCCN)NC(=O)CNC(=O)[C@H](CO)NC(=O)[C@H](CC(C)C)NC(=O)[C@@H]1CCCN1C(=O)[C@H](CCC(N)=O)NC(=O)[C@H](Cc1ccc(O)cc1)NC(=O)[C@@H](NC(=O)[C@@H](NC(=O)CNC(C)=O)[C@@H](C)O)[C@@H](C)O)[C@@H](C)O)C(=O)O (Ac-GTTYQPLSGKTSYK(Palmitoyl)-OH) | 5.57
CCCCCCCCCCCCCCCC(=O)N[C@@H](CC(C)C)C(=O)N[C@H](C(=O)N[C@@H](Cc1ccc(O)cc1)C(=O)N[C@@H](C)C(=O)N[C@@H](Cc1c[nH]c2ccccc12)C(=O)N[C@@H](Cc1cnc[nH]1)C(=O)N[C@H](C(=O)N[C@@H](CO)C(=O)N[C@@H](Cc1ccccc1)C(=O)N[C@@H](CCCCN)C(=O)O)[C@@H](C)O)[C@@H](C)O (Palmitoyl-LTYAWHTSFK-OH) | 7.22
H-VWFVVLTYAWHTSFKAL-OH | < 5.30
CCCCCCCCCCCCCCCC(=O)N[C@@H](CC(C)C)C(=O)N[C@@H](Cc1ccccc1)C(=O)N[C@@H](CO)C(=O)N[C@H](C(=O)N[C@@H](CCCCN)C(=O)N[C@@H](CO)C(=O)N[C@@H](CC(N)=O)C(=O)N[C@@H](Cc1c[nH]cn1)C(=O)N1CCC[C@H]1C(=O)NCC(=O)N[C@@H](CC(C)C)C(=O)N[C@@H](CC(C)C)C(=O)N[C@@H](CO)C(=O)N[C@@H](CCC(=O)O)C(=O)N[C@@H](CCCCN)C(=O)N[C@@H](C)C(=O)N[C@@H](C)C(=O)N[C@@H](CO)C(=O)N[C@@H](CCCCN)C(=O)N[C@H](C(=O)N[C@@H](CC(N)=O)C(=O)N[C@@H](CCC(=O)O)C(=O)N[C@H](C(=O)N[C@@H](CCSC)C(=O)N[C@@H](CC(C)C)C(=O)N[C@@H](CCCNC(=N)N)C(=O)O)[C@@H](C)O)[C@@H](C)CC)[C@@H](C)CC (Palmitoyl-LFSIKSNHPGLLSEKAASKINETMLR-OH) | 5.82

Source: ChEMBL document CHEMBL1148755, “Structural analogues of smoothened intracellular loops as potent inhibitors of Hedgehog pathway and cancer cell growth” (J Med Chem, 2007)
